Measured values published in ChEMBL document CHEMBL1158816, “Meroterpenes from the ascidian Aplidium aff. densum” (J Nat Prod, 2005).
In brackets after ≈: the same amount, converted by molar mass.

How the values were obtained:
Escherichia coli = test: Antimicrobial activity against Escherichia coli by broth dilution method; format: functional
In short: (§1)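 Broth dilution per NCCLS guidelines; compounds in DMSO (at most 5% of total volume) incubated with bacteria (Institut Pasteur strains) in PB medium, 37 °C, 24 h with stirring. Growth read as optical density at 630 nm. Triplicate, averaged. Where growth was absent, medium plated on rich solid medium to tell bacteriostatic from bactericidal.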

Micrococcus luteus = test: Antimicrobial activity against Micrococcus luteus by broth dilution method; format: functional; in short: as §1
CCRF-CEM = test: Cytotoxicity against human wild type CEM cells after 72 hrs; format: functional, cell-based
In short: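 CCRF-CEM (CEM-WT) acute lymphoblastic leukemia cells grown in RPMI 1640 with L-glutamine, 10% FCS, penicillin/streptomycin, 5% CO2, 37 °C. Serial dilutions in medium (10^-4 to 1 mg/mL) added to 2 × 10^5 cells/mL without medium renewal. Cells counted with a particle counter over time. IC50 taken at 72 h; triplicate, averaged.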

With CC1=CC2C(CC1)C(C)(C)OC21CC(=O)C=CC1=O (configuration not stated) [CONIDIONE] the MIC (Escherichia coli) was > 2000 µM and the MIC (Micrococcus luteus) was > 2000 µM.

CC(C)=CCCC1(C)C=Cc2cc(O)ccc2O1 (configuration not stated) [CORDIACHROMENE A] was tested, and the MIC (Escherichia coli) was > 2000 µM, the MIC (Micrococcus luteus) was 510 µM (≈ 125 µg/mL) and the IC50 (CCRF-CEM) was 30 µM.

For Cc1ccc2c(c1)-c1cc(O)ccc1OC2(C)C [DIDEHYDROCONICOL], the MIC (Escherichia coli) was > 2000 µM and the MIC (Micrococcus luteus) was 510 µM (≈ 123 µg/mL).

For CC1=C[C@@H]2c3cc(O)ccc3OC(C)(C)[C@@H]2CC1 [EPICONICOL], the MIC (Escherichia coli) was > 2000 µM, the MIC (Micrococcus luteus) was 130 µM (≈ 31.8 µg/mL) and the IC50 (CCRF-CEM) was 60 µmol.

With COC(C)(C)[C@H]1CCC(C)=C[C@H]1c1cc(O)ccc1O [METHOXYCONIDIOL] the MIC (Escherichia coli) was > 2000 µM and the MIC (Micrococcus luteus) was > 2000 µM.
